pEC50, pKi: −log10 of the molar value.
Legend:
[1] = target: T1, 5-hydroxytryptamine receptor 2C (Homo sapiens, UniProt P28335); assay: Agonist activity at human recombinant 5HT2C receptor expressed in CHO K1 cells assessed as calcium mobilisation by FLIPR assay; assay type: functional, cell-based
T1 sequence (P28335 whole entry): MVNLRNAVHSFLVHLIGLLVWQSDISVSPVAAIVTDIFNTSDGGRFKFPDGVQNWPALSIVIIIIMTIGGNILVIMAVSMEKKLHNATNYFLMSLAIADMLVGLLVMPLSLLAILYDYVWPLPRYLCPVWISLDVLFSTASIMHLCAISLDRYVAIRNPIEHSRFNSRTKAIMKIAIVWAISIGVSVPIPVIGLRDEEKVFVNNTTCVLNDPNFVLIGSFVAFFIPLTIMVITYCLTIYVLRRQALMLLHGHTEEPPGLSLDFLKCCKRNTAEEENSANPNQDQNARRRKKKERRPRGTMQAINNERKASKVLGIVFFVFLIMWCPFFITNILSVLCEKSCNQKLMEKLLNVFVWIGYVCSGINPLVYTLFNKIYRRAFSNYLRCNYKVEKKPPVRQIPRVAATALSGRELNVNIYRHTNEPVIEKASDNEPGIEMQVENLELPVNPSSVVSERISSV
Outline: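 Recombinant CHO K1 cells expressing the human 5-HT2C receptor. Agonism was read as a fluorescent calcium mobilisation signal in a FLIPR assay. Values were reported as EC50 and Emax (%).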

[2] = target: T2, 5-hydroxytryptamine receptor 2C (Homo sapiens) (UniProt P28335); assay: Agonist activity at human recombinant 5HT2C receptor transfected in CHO K1 cells assessed as calcium mobilisation at 10 uM by FLIPR assay relative to serotonin; assay type: functional, cell-based
T2 sequence (whole entry): T1 sequence (P28335 whole entry)
Outline: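 Recombinant CHO K1 cells stably expressing the human 5-HT2C receptor; agonist-induced calcium mobilisation read as a fluorescence signal on FLIPR. Potency reported as EC50 and efficacy as Emax (%).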

[3] = Intrinsic clearance in human liver microsomes; assay type: ADME, Microsome
[4] = Lipophilicity, log Dof the compound at pH 7.4; assay type: physicochemical; conditions: buffer
[5] = target: T3, 5-hydroxytryptamine receptor 2A (Homo sapiens, UniProt P28223); assay: Agonist activity at human recombinant 5HT2A receptor transfected in CHO K1 cells assessed as calcium mobilisation at 10 uM by FLIPR assay; assay type: functional, cell-based
T3 sequence (P28223 whole entry): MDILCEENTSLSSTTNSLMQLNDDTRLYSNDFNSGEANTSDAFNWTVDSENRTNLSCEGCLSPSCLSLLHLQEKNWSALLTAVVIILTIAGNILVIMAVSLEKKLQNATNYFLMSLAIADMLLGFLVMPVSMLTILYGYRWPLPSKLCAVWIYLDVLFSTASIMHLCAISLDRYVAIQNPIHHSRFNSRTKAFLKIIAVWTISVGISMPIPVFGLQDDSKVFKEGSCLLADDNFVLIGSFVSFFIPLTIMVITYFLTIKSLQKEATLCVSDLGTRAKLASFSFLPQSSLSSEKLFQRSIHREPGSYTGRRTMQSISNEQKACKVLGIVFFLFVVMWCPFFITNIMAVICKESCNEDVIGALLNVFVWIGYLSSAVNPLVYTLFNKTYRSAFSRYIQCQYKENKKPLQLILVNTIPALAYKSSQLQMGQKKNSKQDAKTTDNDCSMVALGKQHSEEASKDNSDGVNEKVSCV
Outline: (§1)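 Recombinant cell-based systems expressing the human 5-HT2A or 5-HT2B receptor. Agonist response was read as calcium mobilisation by FLIPR, with test compound at 10 μM. Results were reported as % agonism.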

[6] = target: T4, 5-hydroxytryptamine receptor 2B (Homo sapiens, UniProt P41595); assay: Agonist activity at human recombinant 5HT2B receptor transfected in CHO K1 cells assessed as calcium mobilisation at 10 uM by FLIPR assay; assay type: functional, cell-based; outline: as §1
T4 sequence (P41595 whole entry): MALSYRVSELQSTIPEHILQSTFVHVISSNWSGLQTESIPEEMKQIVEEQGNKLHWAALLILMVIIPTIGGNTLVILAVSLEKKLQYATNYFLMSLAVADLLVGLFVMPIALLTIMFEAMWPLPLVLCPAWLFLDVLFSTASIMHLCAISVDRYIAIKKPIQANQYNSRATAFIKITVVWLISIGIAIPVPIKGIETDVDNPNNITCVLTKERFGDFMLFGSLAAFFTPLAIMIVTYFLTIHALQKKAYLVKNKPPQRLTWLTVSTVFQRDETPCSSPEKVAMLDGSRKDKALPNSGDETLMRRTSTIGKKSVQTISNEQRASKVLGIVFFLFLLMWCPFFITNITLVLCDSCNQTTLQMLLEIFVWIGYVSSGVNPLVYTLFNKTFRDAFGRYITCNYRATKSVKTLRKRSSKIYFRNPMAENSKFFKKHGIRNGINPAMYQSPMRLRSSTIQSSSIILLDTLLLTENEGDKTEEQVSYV

MDR1 (human) = assay: Efflux ratio, permeability from basolateral to apical over apical to basolateral side in MDCK cells expressing human MDR1 gene; assay type: ADME, cell-based, Canis lupus familiaris; conditions: dog
[7] = target: Muscarinic acetylcholine receptor M3 (Homo sapiens) (UniProt P20309); assay: Binding affinity to M3 receptor
Muscarinic acetylcholine receptor M3 (Homo sapiens), sequence (P20309 whole entry, looked up): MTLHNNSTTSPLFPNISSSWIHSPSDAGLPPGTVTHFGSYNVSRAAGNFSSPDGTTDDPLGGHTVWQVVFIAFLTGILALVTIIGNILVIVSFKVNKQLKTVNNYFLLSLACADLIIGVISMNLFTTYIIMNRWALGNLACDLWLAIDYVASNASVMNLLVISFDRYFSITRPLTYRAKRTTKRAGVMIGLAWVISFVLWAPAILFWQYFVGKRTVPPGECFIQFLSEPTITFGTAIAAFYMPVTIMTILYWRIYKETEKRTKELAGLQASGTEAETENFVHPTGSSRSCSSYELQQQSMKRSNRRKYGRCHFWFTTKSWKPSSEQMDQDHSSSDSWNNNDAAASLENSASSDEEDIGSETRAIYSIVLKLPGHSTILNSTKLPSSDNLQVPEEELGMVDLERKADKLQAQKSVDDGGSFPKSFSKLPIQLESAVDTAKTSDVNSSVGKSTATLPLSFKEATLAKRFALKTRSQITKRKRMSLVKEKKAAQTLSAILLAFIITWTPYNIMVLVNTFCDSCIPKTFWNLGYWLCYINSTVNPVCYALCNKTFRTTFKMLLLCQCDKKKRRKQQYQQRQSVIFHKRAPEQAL

[8] = Binding affinity to calcium ion channel at L-verapamil site
[9] = target: Voltage-gated inwardly rectifying potassium channel KCNH2 (Homo sapiens, UniProt Q12809); assay: Binding affinity to human ERG
Voltage-gated inwardly rectifying potassium channel KCNH2, sequence (Q12809 whole entry): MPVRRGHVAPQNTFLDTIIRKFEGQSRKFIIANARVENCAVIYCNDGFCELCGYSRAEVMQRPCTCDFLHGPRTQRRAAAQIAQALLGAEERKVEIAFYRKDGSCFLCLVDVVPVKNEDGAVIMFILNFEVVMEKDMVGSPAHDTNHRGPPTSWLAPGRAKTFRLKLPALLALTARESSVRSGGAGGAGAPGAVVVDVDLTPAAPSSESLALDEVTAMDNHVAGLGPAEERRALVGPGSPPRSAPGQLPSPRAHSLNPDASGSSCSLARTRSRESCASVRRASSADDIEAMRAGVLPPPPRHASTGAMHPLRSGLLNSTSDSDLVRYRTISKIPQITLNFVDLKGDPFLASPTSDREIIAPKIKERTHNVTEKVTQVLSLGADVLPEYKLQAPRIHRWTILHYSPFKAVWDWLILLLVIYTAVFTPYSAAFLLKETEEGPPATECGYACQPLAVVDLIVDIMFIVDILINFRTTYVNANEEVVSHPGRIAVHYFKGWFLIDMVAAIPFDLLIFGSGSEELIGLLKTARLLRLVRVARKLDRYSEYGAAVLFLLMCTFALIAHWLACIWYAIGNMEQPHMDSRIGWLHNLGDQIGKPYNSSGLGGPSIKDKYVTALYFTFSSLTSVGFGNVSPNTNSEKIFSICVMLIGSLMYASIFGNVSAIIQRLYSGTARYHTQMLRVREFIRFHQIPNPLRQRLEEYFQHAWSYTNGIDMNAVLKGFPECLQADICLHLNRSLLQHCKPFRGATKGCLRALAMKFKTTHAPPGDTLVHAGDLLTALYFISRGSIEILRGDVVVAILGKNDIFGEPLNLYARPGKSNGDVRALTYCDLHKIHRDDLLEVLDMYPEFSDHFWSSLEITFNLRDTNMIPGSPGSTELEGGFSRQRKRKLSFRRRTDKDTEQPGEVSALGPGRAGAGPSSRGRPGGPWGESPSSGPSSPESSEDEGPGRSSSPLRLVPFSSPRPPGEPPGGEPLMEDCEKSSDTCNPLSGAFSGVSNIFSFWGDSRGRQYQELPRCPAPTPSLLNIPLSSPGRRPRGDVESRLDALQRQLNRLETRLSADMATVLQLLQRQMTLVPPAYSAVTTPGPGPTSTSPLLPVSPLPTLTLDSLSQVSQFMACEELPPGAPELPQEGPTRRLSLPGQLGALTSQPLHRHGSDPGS

[10] = target: D(3) dopamine receptor (Homo sapiens) (UniProt P35462); assay: Binding affinity to dopamine D3 receptor
D(3) dopamine receptor (Homo sapiens), sequence (P35462 whole entry): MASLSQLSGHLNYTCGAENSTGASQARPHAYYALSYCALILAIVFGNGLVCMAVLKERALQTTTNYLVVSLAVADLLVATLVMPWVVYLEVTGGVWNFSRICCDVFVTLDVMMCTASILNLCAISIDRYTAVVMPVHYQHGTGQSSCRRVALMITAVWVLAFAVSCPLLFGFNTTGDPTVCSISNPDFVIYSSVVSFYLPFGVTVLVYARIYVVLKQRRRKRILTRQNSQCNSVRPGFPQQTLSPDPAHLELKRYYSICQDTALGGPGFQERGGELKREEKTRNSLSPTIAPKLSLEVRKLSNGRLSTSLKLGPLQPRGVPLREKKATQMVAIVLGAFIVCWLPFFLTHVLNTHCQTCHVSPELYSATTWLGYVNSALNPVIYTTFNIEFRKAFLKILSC

Canis familiaris [11] = assay: Increase of urethral pressure in iv dosed dog; assay type: functional, Canis lupus familiaris, Urethra
Outline: (§2)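 Anaesthetised dogs, two animals, in a urethral function model. Compound was given by intravenous infusion. Peak urethral pressure was recorded as % increase, alongside measured free plasma concentrations.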

[12] = target: Beta-2 adrenergic receptor (Homo sapiens) (UniProt P07550); assay: Binding affinity to beta2 receptor
Beta-2 adrenergic receptor (Homo sapiens), sequence (P07550 whole entry, looked up): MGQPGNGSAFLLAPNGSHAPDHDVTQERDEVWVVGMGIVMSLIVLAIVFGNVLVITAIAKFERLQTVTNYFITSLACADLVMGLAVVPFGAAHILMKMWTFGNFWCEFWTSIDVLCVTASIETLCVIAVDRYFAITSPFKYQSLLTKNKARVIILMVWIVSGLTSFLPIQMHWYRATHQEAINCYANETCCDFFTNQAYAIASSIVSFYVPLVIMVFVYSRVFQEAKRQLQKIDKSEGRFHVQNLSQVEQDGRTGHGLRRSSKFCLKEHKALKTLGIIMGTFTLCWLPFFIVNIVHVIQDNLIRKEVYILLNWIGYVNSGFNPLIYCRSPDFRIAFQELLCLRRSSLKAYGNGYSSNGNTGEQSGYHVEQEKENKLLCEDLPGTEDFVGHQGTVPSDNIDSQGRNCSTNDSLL

[13] = Ratio of drug level in CSF to free plasma in iv dosed dog; assay type: ADME, organism-based, Canis lupus familiaris; conditions: in vivo
[14] = target: 5-hydroxytryptamine receptor 4 (Homo sapiens) (UniProt Q13639); assay: Binding affinity to 5HT4E receptor
5-hydroxytryptamine receptor 4 (Homo sapiens), sequence (Q13639 whole entry): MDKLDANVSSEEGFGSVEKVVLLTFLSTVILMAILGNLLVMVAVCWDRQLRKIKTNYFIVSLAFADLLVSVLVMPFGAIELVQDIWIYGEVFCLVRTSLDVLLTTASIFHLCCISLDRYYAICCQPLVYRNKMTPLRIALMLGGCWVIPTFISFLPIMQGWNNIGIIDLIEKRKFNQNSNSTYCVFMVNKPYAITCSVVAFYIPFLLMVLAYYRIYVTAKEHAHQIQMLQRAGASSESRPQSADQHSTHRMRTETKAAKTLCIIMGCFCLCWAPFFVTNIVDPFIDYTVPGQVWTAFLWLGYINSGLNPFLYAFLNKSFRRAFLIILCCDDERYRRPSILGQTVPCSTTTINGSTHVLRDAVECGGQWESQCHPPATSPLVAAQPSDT

[15] = target: T4, 5-hydroxytryptamine receptor 2B; assay: Agonist activity at human recombinant 5HT2B receptor transfected in CHO K1 cells assessed as calcium mobilisation by FLIPR assay; assay type: functional, cell-based
[16] = target: T3, 5-hydroxytryptamine receptor 2A; assay: Agonist activity at human recombinant 5HT2A receptor transfected in CHO K1 cells assessed as calcium mobilisation by FLIPR assay; assay type: functional, cell-based
[17] = target: 5-hydroxytryptamine receptor 1B (Homo sapiens) (UniProt P28222); assay: Binding affinity to 5HT1B receptor
5-hydroxytryptamine receptor 1B (Homo sapiens), sequence (P28222 whole entry): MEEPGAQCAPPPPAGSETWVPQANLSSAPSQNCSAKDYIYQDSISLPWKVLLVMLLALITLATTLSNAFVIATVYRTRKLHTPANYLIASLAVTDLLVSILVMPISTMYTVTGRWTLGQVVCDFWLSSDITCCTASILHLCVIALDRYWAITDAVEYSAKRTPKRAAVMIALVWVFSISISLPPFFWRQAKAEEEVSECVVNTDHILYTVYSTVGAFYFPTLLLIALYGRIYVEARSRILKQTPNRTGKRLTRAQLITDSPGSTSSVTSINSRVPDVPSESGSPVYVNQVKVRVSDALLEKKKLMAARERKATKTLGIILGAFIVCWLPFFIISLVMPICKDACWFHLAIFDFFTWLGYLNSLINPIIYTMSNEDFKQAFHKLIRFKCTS

Canis familiaris [18] = assay: Free plasma concentration in iv dosed dog; assay type: ADME, organism-based, Canis lupus familiaris; conditions: in vivo; outline: as §2

| Structure (SMILES) | pEC50 [1] | Emax [2] [%] | microsomal CLint [3] [µL/min/mg] | logD [4] | Activity [5] [%] | Activity [6] [%] | also measured |
| --- | --- | --- | --- | --- | --- | --- | --- |
| Cc1cc(=O)n(CCCc2ccccc2)c(N2CCNCC2)n1 | < 5.00 | – | – | – | – | – | – |
| Cn1c(COc2cc(F)ccc2Cl)nc(N2CCNCC2)cc1=O | 6.44 | 48 | < 7 | 1 | – | – | – |
| Cc1ccc(Cl)cc1OCc1nc(N2CCNCC2)cc(=O)n1C | 6.80 | 84 | < 7 | 1.5 | – | – | – |
| Cc1cc(=O)n(CCCOc2ccccc2Cl)c(N2CCNCC2)n1 | 7.25 | 83 | 27 | 1 | 58 | 46 | – |
| Cc1cc(=O)n(CCCOc2ccc(Cl)cc2)c(N2CCNCC2)n1 | 6.05 | 91 | – | – | – | – | – |
| C[C@@H]1CNCCN1c1ccc(=O)n(CCOc2ccccc2C(F)(F)F)n1 | 7.33 | 45 | 15 | 1.4 | 50 | < 10 | efflux ratio (MDR1 (human)): 3.4 |
| Cn1c(COc2ccccc2Cl)nc(N2CCNCC2)cc1=O | 7.14 | 61 | 11 | 0.8 | – | – | – |
| C[C@@H]1CNCCN1c1cc(=O)n(C)c(CCc2ccccc2C(F)(F)F)n1 | 7.19 | 59 | 29 | 1.8 | 45 | 6 | – |
| CCn1c(CCc2ccccc2Cl)nc(N2CCNCC2)cc1=O | 7.68 | 50 | 30 | 1.9 | 16 | < 5 | efflux ratio (MDR1 (human)): 4.3 |
| Cc1cc(=O)n(CCCOc2ccccc2F)c(N2CCNCC2)n1 | 7.11 | 92 | – | 0.45 | 39 | 35 | – |
| Cc1ccc(F)cc1OCc1nc(N2CCNCC2)cc(=O)n1C | 7.34 | 84 | < 7 | 1 | – | – | – |
| Cc1cc(=O)n(CCCOc2cccc(Cl)c2)c(N2CCNCC2)n1 | 6.58 | 86 | – | 1.2 | – | – | – |
| C[C@@H]1CNCCN1c1cc(=O)n(C)c(COc2ccccc2C(F)(F)F)n1 | – | – | – | – | – | – | Activity [7]: > 1 µM; Activity [8]: > 1 µM; pKi [9]: < 4.89; Activity [10]: 480 nM; Activity (Canis familiaris [11]): 20%; Activity [12]: > 1 µM; Ratio [13]: 0.34; Activity [14]: > 1 µM; pEC50 [15]: < 5.00; pEC50 [16]: < 5.82; Activity [17]: 210 nM; Cp (Canis familiaris [18]): 19 nM |
| Cc1cc(=O)n(CCCOCc2ccccc2)c(N2CCNCC2)n1 | < 5.00 | – | – | – | – | – | – |
| Cn1c(CCc2ccccc2)nc(N2CCNCC2)cc1=O | 6.56 | 43 | < 7 | 0.6 | 13 | < 5 | efflux ratio (MDR1 (human)): 3.4 |
| Cc1cc(=O)n(CCCOc2ccccc2)c(N2CCNCC2)n1 | 5.99 | 77 | 26 | 0.7 | 44 | 57 | efflux ratio (MDR1 (human)): 1.6 |
| CCn1c(COc2cc(F)ccc2Cl)nc(N2CCNCC2)cc1=O | 6.99 | 46 | < 7 | 1.4 | – | – | – |

| Structure (SMILES) | pEC50 [1] | Emax [2] [%] | microsomal CLint [3] [µL/min/mg] | logD [4] | Activity [5] [%] | Activity [6] [%] | also measured |
| --- | --- | --- | --- | --- | --- | --- | --- |
| Cn1c(COc2ccc(Cl)cc2)nc(N2CCNCC2)cc1=O | < 5.00 | – | < 7 | 0.8 | – | – | – |
| Cn1c(COc2cccc(Cl)c2)nc(N2CCNCC2)cc1=O | 6.31 | 66 | < 7 | 1 | – | – | – |
| Cc1cc(=O)n(CCCOc2ccccc2)c(N2CCNC[C@H]2C)n1 | 6.79 | 84 | 16 | 0.9 | – | – | – |
| Cn1c(COc2cccc(C(F)(F)F)c2)nc(N2CCNCC2)cc1=O | 6.31 | 49 | – | 1.3 | – | – | – |
| Cn1c(N2CCNCC2)nc(CCc2cccc(Cl)c2)cc1=O | < 5.00 | – | < 7 | 1.3 | – | – | – |
| C[C@@H]1CNCCN1c1cc(=O)n(C)c(CCc2cccc(Cl)c2)n1 | 7.59 | 59 | < 10 | 1.6 | 76 | 13 | efflux ratio (MDR1 (human)): 3.7 |
| Cc1cc(=O)n(CCCOc2ccc(F)cc2)c(N2CCNCC2)n1 | < 5.00 | – | – | 0.7 | – | – | – |
| CCn1c(COc2cccc(C#N)c2)nc(N2CCNCC2)cc1=O | 6.95 | 77 | < 7 | 0.4 | – | – | – |
| Cn1c(COc2cccc(C#N)c2)nc(N2CCNCC2)cc1=O | 6.50 | 63 | < 7 | 0.3 | – | – | – |
| Cn1c(COc2ccccc2C(F)(F)F)nc(N2CCNCC2)cc1=O | 7.52 | 72 | 14 | 1.4 | – | – | – |
| C[C@@H]1CNCCN1c1cc(=O)n(C)c(CCc2ccccc2)n1 | 6.58 | 50 | < 7 | 1 | 58 | < 5 | – |
| Cc1cc(=O)n(CCCOc2cccc(F)c2)c(N2CCNCC2)n1 | < 5.00 | – | – | 0.8 | – | – | – |
| Cc1ccccc1CCc1nc(N2CCNC[C@H]2C)cc(=O)n1C | 7.59 | 59 | 18 | 1.4 | 50 | < 5 | efflux ratio (MDR1 (human)): 3.5 |
| Cn1c(CCc2cccc(Cl)c2)nc(N2CCNCC2)cc1=O | 7.02 | 59 | < 7 | 1.2 | 57 | < 5 | efflux ratio (MDR1 (human)): 4 |
| C[C@@H]1CNCCN1c1cc(=O)n(C)c(CCc2ccccc2Cl)n1 | 7.68 | 46 | 24 | 1.6 | 27 | < 5 | efflux ratio (MDR1 (human)): 3.1 |
| Cc1ccccc1OCc1nc(N2CCNCC2)cc(=O)n1C | 6.64 | 60 | < 7 | 0.8 | – | – | – |
| Cn1c(COc2ccc(C(F)(F)F)cc2)nc(N2CCNCC2)cc1=O | < 5.00 | – | 8 | 1.1 | – | – | – |
